Screening data (PubChem BioAssay)
Shown are actives, neighbours in structure and some others; about 1.3% of the full set was active somewhere.
XiGFP reactiv: X-chromosome reactivation activator; XiGFP mouse fibroblasts, % GFP-positive cells imaging, 3 d; cells co-treated with 5-aza-dC sensitizer; scaled so ellipticine positive control = 100%; hit rate 0.055% among 360,000; activation, % at 7.58 µM;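 active means mean normalized replicate activation at least 10% and every replicate at or above 10%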;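 further: 0% = median of on-plate neutral control wells and 100% = ellipticine 6 µM median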
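Material: XiGFP fibroblasts, SV40-immortalized; Buffer or medium: DMEM containing 5-aza-dC; Compound dosing: single point; Times: 3 days compound exposure.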
CASP6 VEID inh: caspase-6 (human) enzyme inhibition; P55212; purified caspase-6, Z-VEID-R110 cleavage fluorescence; inhibition, % at 12.5 µM; hit rate 0.53% among 350,000; AID 686996;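 active means mean inhibition across replicates at least about 35%, with every replicate also reaching that limit, limit read from the data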;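 further: 0% = median of neutral control wells and 100% = no fluorescence left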
Target sequence (P55212 24-179 limits assumed): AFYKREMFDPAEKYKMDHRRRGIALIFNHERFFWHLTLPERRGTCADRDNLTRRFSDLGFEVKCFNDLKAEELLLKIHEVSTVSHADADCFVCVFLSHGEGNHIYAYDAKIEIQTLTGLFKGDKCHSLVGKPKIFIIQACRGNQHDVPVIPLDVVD
Target sequence (P55212 194-293 limits assumed): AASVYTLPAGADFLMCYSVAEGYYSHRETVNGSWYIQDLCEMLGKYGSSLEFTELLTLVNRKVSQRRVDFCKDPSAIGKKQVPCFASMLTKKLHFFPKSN
S100A4 MyoIIA: blocks human S100A4 binding to myosin IIA peptide | P26447 | S100A4/TAMRA-MyoIIA peptide fluorescence polarization | inhibition, % at 10.7 µM | hit rate 0.14% among 360,000;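 active means mean inhibition of at least 70% across replicates, with every replicate also reaching that level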
Target sequence (P26447 whole entry, looked up): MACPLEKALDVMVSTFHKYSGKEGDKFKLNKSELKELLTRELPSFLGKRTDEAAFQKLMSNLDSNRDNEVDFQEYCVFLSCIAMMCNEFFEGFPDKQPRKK
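incubation = readout 5 min after mixing, signal stable up to 60 min | system = S100A4 monomer protein | buffer or medium = HEPES pH 7.2 with CaCl2, KCl, NaCl, DTT, Triton | benchmarks = neutral control DMSO, positive control TFP | also added = fluorescent myosin IIA peptide, 5 nM | compound dosing = one concentration per compound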
RAD52 anneal inh: blocks human RAD52 DNA annealing; P43351; recombinant RAD52 DNA annealing, FRET fluorescence; inhibition, % at 18.7 µM; hit rate 0.46% among 360,000;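 active means every replicate showing at least 50% inhibition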
AF4-AF9 inh: inhibitors of human MLL-AF4/AF9 interaction. inhibition, % at 10 µM. P42568. hit rate 0.47% among 350,000. AlphaScreen, biotin-AF4 peptide binding to FLAG-AF9;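 active means every replicate reaching a set inhibition limit, whatever the replicate mean, cut at about 25% in these data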;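 further: 0% = plate neutral control median and 100% = total signal loss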
RAD54 inh: RAD54 (human) branch migration inhibition | hit rate 0.14% among 360,000 | AID 602329 | Q92698 | inhibition, % at 10.4 µM | RAD54 Holliday junction branch migration, FAM/BHQ fluorescence;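 active means mean normalized replicate activity at least 40 and at least half of replicates scoring 40 or more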;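 further: 0% = median of neutral control wells and 100% = median of positive control wells; inhibitors cause a drop in the FAM fluorescence signal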
CASP1 counter: blocks human caspase-1 in a selectivity counter-screen | activity change, negative = inhibition, % at 35 µM | shares compounds with CASP6 VEID inh | 100 tested, under 10 active | purified caspase-1, Z-YVAD-R110 cleavage fluorescence;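 active means compounds lowering fluorescence whose fitted half-maximal concentration is no more than twice their top tested dose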
An asterisk follows results filed as active; ? = inconclusive; . = no result given.

SMILES | XiGFP reactiv | CASP6 VEID inh | S100A4 MyoIIA | RAD52 anneal inh | AF4-AF9 inh | RAD54 inh | CASP1 counter
C[C@@H]1CCCCO[C@@H](CN(C)Cc2ccc(C(=O)Nc3ccccc3N)cc2)[C@@H](C)CN([C@H](C)CO)C(=O)c2cc(N(C)C)ccc2O1 | 1 | . | . | . | . | . | .
Cc1ccc(S(=O)(=O)Nc2cc(C)c(O)cc2C)cc1 | 0 | . | -5 | -6 | 0 | . | .
O=c1c(O)cccc2cc(O)c(O)c(O)c12 | 0 | 98* | -4 | 3 | 1 | . | -10
CC(C)C#Cc1ccc2c(c1)O[C@@H](CN(C)Cc1cncnc1)[C@H](C)CN([C@H](C)CO)S2(=O)=O | 0 | -2 | -4 | 9 | 5 | -2 | .
C[C@H](CO)N1C[C@H](C)[C@@H](CN(C)S(=O)(=O)c2cn(C)cn2)OCCCC[C@H](C)Oc2ccc(NC(=O)CCCCCC(=O)Nc3ccccc3N)cc2C1=O | 0 | -2 | 3 | -11 | 1 | 4 | .
COc1ccccc1S(=O)(=O)N[C@@H]1CC[C@@H](CC(=O)N2CCN(C)CC2)O[C@@H]1CO | 0 | -2 | -51 | 14 | -1 | -5 | .
O=C(COC(=O)c1ccc([N+](=O)[O-])s1)Nc1ccc(Cl)cn1 | 0 | 6 | -3 | -17 | 0 | . | .
COc1ccccc1NC(=O)N1CC(=O)N2[C@H](CO)[C@H](c3ccc(C#CC4CC4)cc3)[C@@H]2C1 | 0 | 0 | 4 | -5 | 1 | . | .
CO[C@H]1CN(C)C(=O)c2ccc(NC(C)=O)cc2OC[C@H](C)N(C(=O)c2ccccc2)C[C@@H]1C | 0 | 0 | -3 | 1 | -1 | 1 | .
N#C[C@H]1[C@H](c2ccccc2C2=CCCCC2)[C@H](CO)N1C(=O)NC1CCCC1 | 0 | 1 | -15 | 8 | 0 | . | .
CC[C@H](CO)Oc1cc(NCc2cccc(N)c2)c2ncn(C(C)C)c2c1 | 0 | 46* | 6 | 16 | 11 | . | -4
Cc1ccc(S(=O)(=O)Nc2csc(C)c2C(=O)O)cc1 | 0 | 61* | -3 | -29 | -9 | . | -3
Cc1cc(C=O)c(C)n1-c1cc(C(=O)O)cc(C(=O)O)c1 | 0 | 41* | -2 | -15 | -10 | . | 7
CCOc1c(O)ccc(/C=C2\SC(=S)NC2=O)c1[N+](=O)[O-] | 0 | 61* | -3 | -24 | -6 | . | 9
COc1cc(N(C(C)=O)c2ccc(O)c(C(=O)O)c2)c2ncccc2c1 | 0 | 44* | 4 | -14 | 2 | -15 | -2
Cc1cccc(-c2ccc(C3[C@H]4CNC[C@@H]3N4C(=O)Nc3ccccc3Cl)cc2)c1 (stereo not given in full) | 0 | . | . | . | . | . | .
O=C(Nc1ccc(Cl)cc1)N[C@@H]1CC[C@H](CCNC(=O)c2ccccc2F)O[C@H]1CO | 0 | -1 | ? | 2 | -3 | -7 | .
O=C(C[C@@H]1CC[C@@H](NC(=O)C2CC2)[C@@H](CO)O1)Nc1nccs1 | 0 | 2 | 3 | 7 | -3 | -12 | .
C[C@H](NC(=O)[C@@H]1[C@@H](CO)[C@@H]2Cn3c(ccc(C4=CCCCC4)c3=O)[C@H]1N2)c1ccccc1 | 0 | -1 | 0 | -20 | 1 | 7 | .
O=C(Nc1ccc2nc3n(c(=O)c2c1)CCCCC3)c1c(F)ccc([N+](=O)[O-])c1F | 0 | 60* | 4 | -13 | 4 | -7 | 14
O=C(N[C@@H]1CC[C@H](CCn2cc(-c3ccccn3)nn2)O[C@@H]1CO)c1cccnc1 | 0 | 1 | -5 | 11 | 1 | -9 | .
[O-][n+]1onc2c1CCc1c-2nn(-c2ccccc2Cl)[n+]1[O-] | . | 82* | -5 | -8 | 9 | . | -1
O=C(COC(=O)c1ccc([N+](=O)[O-])s1)Nc1ccc(F)cc1 | 0 | 98* | -1 | 3 | 2 | -1 | 2
O=P(c1ccccc1)(c1ccccc1)c1cc(S(=O)(=O)O)ccc1O | 0 | 77* | -4 | -12 | -1 | -28 | 5
CCCC(=O)Nc1ccc2c(c1)C(=O)N(C)C[C@H](OC)[C@H](C)CN(C(C)=O)[C@@H](C)CO2 | 0 | 1 | -4 | -1 | -1 | -5 | .
Oc1cc2c(cc1O)[C@H]1c3ccc(O)c(O)c3OC[C@@]1(O)C2 | 0 | 37* | -5 | -14 | ? | 9 | -2
